Shown are actives, neighbours in structure and some others; about 11% of the full set was active somewhere.
M1 antag = blocks the rat M1 muscarinic receptor response to acetylcholine | CHO-M1 cells, Fluo-4 calcium, ACh EC80 antagonist mode; active compounds read low | B-score at 10 µM | actives 3.4% (n = 64,000) | AID 628;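 active = calcium fluorescence response, raw or row-and-column corrected B-score, differing from the plate sample mean either way at a set confidence level, mostly lower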
Target sequence (P08482 whole entry, looked up): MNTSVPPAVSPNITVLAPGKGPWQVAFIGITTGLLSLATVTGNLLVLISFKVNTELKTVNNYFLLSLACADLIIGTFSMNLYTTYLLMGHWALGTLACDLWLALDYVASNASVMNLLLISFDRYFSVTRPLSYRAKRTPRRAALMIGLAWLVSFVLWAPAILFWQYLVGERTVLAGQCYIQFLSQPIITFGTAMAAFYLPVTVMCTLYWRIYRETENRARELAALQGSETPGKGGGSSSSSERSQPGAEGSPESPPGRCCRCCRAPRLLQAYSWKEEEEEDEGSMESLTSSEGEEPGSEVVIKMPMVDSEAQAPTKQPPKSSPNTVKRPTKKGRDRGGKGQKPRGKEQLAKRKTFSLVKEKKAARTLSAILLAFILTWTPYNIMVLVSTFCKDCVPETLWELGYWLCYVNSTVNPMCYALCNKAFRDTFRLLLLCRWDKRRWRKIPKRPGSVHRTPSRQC
SF1 activator = activators of human nuclear receptor SF-1 | Q13285 | CHO-K1 Gal4-SF-1 LBD luciferase reporter; % increase over DMSO SF-1-specific signal | activation, % at 10 µM | actives 1.9% (n = 65,000) | AID 522;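 active = activation above the mean activation of all tested compounds plus 3 SD, cut at about 50% in these data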
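Assay system: CHO-K1 cells co-transfected with Gal4 DBD–human SF-1 LBD, 5xGal4 luciferase reporter; doses: 10 µM only; incubation: 20 h compound exposure at 37 °C after 1 h cell settling; signal: luciferase light emission; evaluation: percent activation versus DMSO; repeats: one test per compound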
RORA act = activators of human nuclear receptor RORA; P35398; CHO-K1 Gal4-RORA LBD luciferase reporter, luminescence; percent increase over mock-subtracted basal signal; activation, % at 10 µM; actives 1.5% (n = 65,000); AID 560;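 active = activation above the mean of all tested compounds plus 3 SD, cut at about 49% in these data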;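 also: 0% = DMSO-treated RORA cells and 100% = added signal equal to DMSO minus mock-transfected cells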
M1 ag = agonists of M1 muscarinic receptor | CHO-M1 cells, Fluo-4 calcium fluorescence, agonist mode; active compounds read high | B-score at 10 µM | actives 3% (n = 64,000);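 active = fluorescence rise, raw or as B-score row- and column-corrected plate score, outside the 99.7% band of its plate's samples, either direction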
D1 allo mod = allosteric modulators of human D1 dopamine receptor; HEK293 D1, CRE-luciferase, dopamine EC30 potentiation; actives deviate in either direction; B-score at 10 µM; actives 5.9% (n = 58,000); AID 641;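 active = luminescence count or its row- and column-corrected plate score outside the 99.7% band of the plate's sample wells, on either side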
mHtt clearance = mutant huntingtin protein clearance; inhibition, % at 1.5 µM; HeLa Exon1htt(103Q)mCFP, aggregate imaging; zero = plate's median compound well; actives 0.42% (n = 47,000);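 active = inhibition of aggregate fluorescence above about 70%, also judged a hit by eye on the cell image, limit read from the data, passing the limit was not always enough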;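 also: cells exposed to compound for three days before fixation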
Active calls of the source: *; x = no result given.

SMILES	M1 antag	SF1 activator	RORA act	M1 ag	D1 allo mod	mHtt clearance
Cc1cc(C(=O)CN2C(=O)c3ccccc3S2(=O)=O)c(C)n1-c1ccccc1	0.0221	41.3	2.4	-0.702	-4.98*	x
CCn1c(COc2ccc(Cl)cc2)nnc1SCc1nc2ccccc2[nH]1	x	x	x	x	x	1.5
Cc1noc(C)c1C(=O)NCCCN1CCCC1=O	0.186	2.5	-21.3	1.23	0.536	x
Cc1ccc2c(c1)C1CN(C)CCC1N2C(=O)Nc1ccc(Cl)cc1 (centres undefined)	-1.33	8.2	29.3	-1.39	-4.22*	11.8
COc1ccnc(Oc2ccc(C)cc2C)c1C#N	x	x	x	x	x	13.2
Fc1cccc(CSc2nc3ccncc3[nH]2)c1	0.163	50.9*	25.1	-0.394	-0.739	x
CCNc1ccc(Br)cc(C(=O)/C=C/c2ccc(Cl)cc2Cl)c1=O	x	x	x	x	x	-15.1
CC1CCC(NC(=O)Cn2ncc3ccccc32)CC1 (centres undefined)	-0.668	52.0*	34.0	0.595	-0.7	x
CCN=C1SC(CC(=O)NC2CCCCC2)C(=O)N1CC (centres undefined)	0.135	3.9	11.4	0.213	0.0485	-22.1
c1ccc(Cc2nc(-c3ccccn3)no2)cc1	-0.29	23.2	61.2*	-0.186	-0.35	-5.7
CNC(=O)c1ccccc1NC(=O)c1ccco1	x	x	x	x	x	-1.8
Cc1cc(C(=O)CSc2nc3ccccc3[nH]2)c(C)n1C	-0.0323	61.0*	59.3*	-0.0311	-2.87*	-49.9
CCN(CC)c1ccc2c(Cl)c(Br)c(=O)oc2c1	0.461	-46.7	-45.6	37.6*	-0.159	x
Cc1ccc(Nc2nc(N3CCOCC3)c3ccccc3n2)cc1	0.242	-18.1	-18.6	2.51	-5.8*	-41.3
COc1cccc(NC(=O)c2ccco2)c1	-1.57	26.6	54.2*	-0.359	0.539	40.9
COC(=O)c1ccc(COc2ncnc3c(Cl)cc(Cl)cc23)o1	0.0309	-4.4	1.7	0.429	2.12	27.7
Cc1nn(-c2nc3ccccc3s2)c(C)c1Oc1ccccc1O	0.0112	57.7*	66.2*	0.498	-0.484	x
O=S1(=O)N=C2CCCCCN2C(c2ccncc2)N1 (centres undefined)	0.0762	-12.3	-9.0	0.216	-0.237	x
O=C(NC(Cc1ccccc1)C(=O)O)/C(=C\c1ccc(F)cc1)NC(=O)c1ccccc1 (centres undefined)	x	x	x	x	x	-0.7
Cn1c(C(=O)Nc2ccc3c(c2)OCCO3)cc2sccc21	-0.543	42.8	-0.9	0.554	-2.67*	x
COc1cccc(NC(=O)CSc2nncn2N)c1	0.0237	9.5	-15.2	-0.345	-0.966	-4.6
CCCc1sc(N/N=C/c2ccccn2)nc1-c1ccc(F)cc1	x	x	x	x	x	81.9*
CN(Cc1ccccc1)S(=O)(=O)c1ccc2c(c1)OCCO2	-0.473	1.7	-1.8	0.0631	-0.146	-58.2
CC(=O)NC(CC(C)C)C(=O)NC(=O)NCc1ccccc1 (centres undefined)	0.0799	10.8	1.2	0.979	0.0562	x
CCOC(=O)N1CCC(Nc2c(NCCN3CCN(c4ccccc4F)CC3)c(=O)c2=O)CC1	x	x	x	x	x	-77.8
SMILES	M1 antag	SF1 activator	RORA act	M1 ag	D1 allo mod	mHtt clearance
Cc1cc(NC(=O)c2ccccc2)sc1C	-0.00601	-1.7	23.8	0.00377	-2.89*	0.4
Cc1sc2nc(CN(C(=O)c3cccs3)C3CCCC3)[nH]c(=O)c2c1C	1.95*	-11.4	6.2	0.661	0.0955	-49.0
O=c1ccccn1Cc1ccccc1F	0.424	5.4	-17.0	0.886	0.97	24.0
Cc1ccc(C(=O)/C=C/Nc2ccccc2C(N)=O)o1	-0.431	63.2*	34.5	0.811	-4.14*	-15.7
CC(C)(C)N1C(=O)c2ccc(C(=O)NCc3ccco3)cc2C1=O	-1.03	-8.0	-10.6	0.327	x	-0.1
CC1(C)C2CCC13CS(=O)(=O)N[C@@H]3C2 (some centres undefined)	0.551	15.6	-13.3	-1.16	0.515	x
O=C(CSc1nnc2ccccn12)c1ccc2c(c1)OCCO2	-0.87	63.5*	50.6*	-0.985	-1.65	x
COc1ccc(Cn2nnnc2CN(Cc2cc3cccc(C)c3[nH]c2=O)C2CCCC2)cc1	1.11	-8.4	13.2	2.17	-3.33*	x
COc1ccc(-c2nc(SC)n(C(=O)c3ccco3)n2)cc1	-0.0219	58.0*	30.0	0.162	-0.097	45.8
